Source: ChEMBL document CHEMBL1152956, “Synthesis and cytotoxic activity of 5,6-heteroaromatically annulated pyridine-2,4-diamines” (Bioorg Med Chem, 2009)

Experiments:
DAN-G [1] = assay: Cytotoxicity against human DAN-G cells after 96 hrs by crystal violet staining; format: functional, cell-based
Procedure, shortened: (§1)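 Compounds were held as 20 mM DMSO stocks at -20 °C and serially diluted in DMSO to working solutions of 20, 10, 5.0, 2.50, 1.25 and […]. Five of these were diluted 1000-fold into medium, with DMSO-only controls. Dividing cells had 96 h continuous exposure, then glutaraldehyde fixation and crystal violet staining. Dye was redissolved in 70% ethanol and read at OD 570 nm. IC50 came from linear regression of log dose–response curves.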

MCF7 [2] = assay: Cytotoxicity against human MCF7 cells after 96 hrs by crystal violet staining; format: functional, cell-based; settings: MCF7, 96 h; procedure, shortened: as §1
5637 [3] = assay: Growth inhibition of human 5637 cells at 20 uM after 96 hrs by crystal violet staining; format: functional; settings: Homo sapiens, 5637, 96 h; read-out: GI
Procedure, shortened: (§2)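 This was a single-concentration screen. Actively dividing cells had 96 h continuous exposure to compound diluted 1000-fold from a DMSO solution into medium. Cells were fixed with glutaraldehyde and stained with crystal violet. Bound dye was redissolved in 70% ethanol and read at OD 570 nm. Growth inhibition was expressed against untreated controls.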

RT-4 [4] = assay: Cytotoxicity against human RT4 cells after 96 hrs by crystal violet staining; format: functional, cell-based; settings: RT-4, 96 h; procedure, shortened: as §1
A-427 [5] = assay: Cytotoxicity against human A427 cells after 96 hrs by crystal violet staining; format: functional, cell-based; settings: A-427, 96 h; procedure, shortened: as §1
DAN-G [6] = assay: Growth inhibition of human DAN-G cells at 20 uM after 96 hrs by crystal violet staining; format: functional; settings: read-out: GI; procedure, shortened: as §2
5637 [7] = assay: Cytotoxicity against human 5637 cells after 96 hrs by crystal violet staining; format: functional, cell-based; settings: Homo sapiens, 5637, 96 h; procedure, shortened: as §1
[8] = Growth inhibition of human LCLC-103H cells at 20 uM after 96 hrs by crystal violet staining; format: functional; settings: read-out: GI; procedure, shortened: as §2
[9] = Cytotoxicity against human LCLC-103H cells after 96 hrs by crystal violet staining; format: functional, cell-based; procedure, shortened: as §1
A-427 [10] = assay: Growth inhibition of human A427 cells at 20 uM after 96 hrs by crystal violet staining; format: functional; settings: A-427, 96 h, read-out: GI; procedure, shortened: as §2
MCF7 [11] = assay: Growth inhibition of human MCF7 cells at 20 uM after 96 hrs by crystal violet staining; format: functional; settings: MCF7, 96 h, read-out: GI; procedure, shortened: as §2
RT-4 [12] = assay: Growth inhibition of human RT4 cells at 20 uM after 96 hrs by crystal violet staining; format: functional; settings: RT-4, 96 h, read-out: GI; procedure, shortened: as §2

| SMILES | IC50 (DAN-G [1]) | IC50 (MCF7 [2]) | inhibition of growth at 20 µM 5637 [3] | IC50 (RT-4 [4]) | IC50 (A-427 [5]) | inhibition of growth at 20 µM (DAN-G [6]) | IC50 5637 [7] | inhibition of growth at 20 µM [8] | IC50 [9] | inhibition of growth at 20 µM (A-427 [10]) | inhibition of growth at 20 µM (MCF7 [11]) | inhibition of growth at 20 µM (RT-4 [12]) |
| --- | --- | --- | --- | --- | --- | --- | --- | --- | --- | --- | --- | --- |
| CN(C)c1cc(N)c2c3c(sc2n1)CCCC3 | > 20 µM | > 20 µM | < 50% | > 20 µM | > 20 µM | < 50% | > 20 µM | < 50% | > 20 µM | < 50% | < 50% | < 50% |
| Cc1c(C)n(Cc2ccccc2)c2nc(N(C)C)cc(N)c12 | > 20 µM | 13.1 µM |  | 19.6 µM | 12.5 µM | < 50% | 11.8 µM | < 50% | > 20 µM |  |  |  |
| C=CCn1c(-c2ccccc2)c(-c2ccccc2)c2c(N)cc(N(C)C)nc21 | > 20 µM | 9.04 µM |  | 12.1 µM | 3.93 µM | < 50% | 16.9 µM | < 50% | > 20 µM |  |  |  |
| Cc1c(-c2ccccc2)sc2nc(N(C)C)cc(N)c12 | 16.4 µM | 13.6 µM |  | 6.19 µM | 15.3 µM |  | 17.7 µM | < 50% | > 20 µM |  |  |  |
| Nc1cc(N2CCCC2)nc2sc(-c3ccccc3)c(-c3ccccc3)c12 | 8.17 µM | 13.7 µM |  | > 20 µM | 8.76 µM |  | 8.18 µM |  | 9.79 µM |  |  | < 50% |
| Cc1oc2nc(N3CCCC3)cc(N)c2c1C | > 20 µM | > 20 µM | < 50% | > 20 µM | > 20 µM | < 50% | > 20 µM | < 50% | > 20 µM | < 50% | < 50% | < 50% |
| Cc1cc2c(N)cc(N(C)C)nc2nc1-c1ccccc1 | 18.1 µM | 11.7 µM |  | 5 µM | 11.8 µM |  | 8.82 µM | < 50% | > 20 µM |  |  |  |
| CN(C)c1cc(N)c2c3ccccc3n(C)c2n1 | > 20 µM | > 20 µM | < 50% | > 20 µM | > 20 µM | < 50% | > 20 µM | < 50% | > 20 µM | < 50% | < 50% | < 50% |
| COc1ccc(Cn2c3nc(N(C)C)cc(N)c3c3ccc4ccccc4c32)cc1 | > 20 µM | > 20 µM | < 50% | > 20 µM | > 20 µM | < 50% | > 20 µM | < 50% | > 20 µM | < 50% | < 50% | < 50% |
| CN(C)c1cc(N)c2c(-c3ccccc3)c(-c3ccccc3)sc2n1 | 15.2 µM | 16.2 µM |  | > 20 µM | 11.2 µM |  | 10.1 µM |  | 10.6 µM |  |  | < 50% |
| Cc1nc2nc(N(C)C)cc(N)c2cc1-c1ccccc1 | > 20 µM | > 20 µM | < 50% | > 20 µM |  | < 50% | > 20 µM | < 50% | > 20 µM |  | < 50% | < 50% |
| Cc1oc2nc(N(C)C)cc(N)c2c1C | > 20 µM | > 20 µM | < 50% | > 20 µM | > 20 µM | < 50% | > 20 µM | < 50% | > 20 µM | < 50% | < 50% | < 50% |
